Key:
[1] = molecular target: T1, Thromboxane A2 receptor (Homo sapiens) (UniProt P21731); experiment: Tested in vitro for percent inhibition against TXA2 / PGH-2 receptor using [125I]PTA-OH in human platelets at 10 e-7 M
T1 sequence (whole entry): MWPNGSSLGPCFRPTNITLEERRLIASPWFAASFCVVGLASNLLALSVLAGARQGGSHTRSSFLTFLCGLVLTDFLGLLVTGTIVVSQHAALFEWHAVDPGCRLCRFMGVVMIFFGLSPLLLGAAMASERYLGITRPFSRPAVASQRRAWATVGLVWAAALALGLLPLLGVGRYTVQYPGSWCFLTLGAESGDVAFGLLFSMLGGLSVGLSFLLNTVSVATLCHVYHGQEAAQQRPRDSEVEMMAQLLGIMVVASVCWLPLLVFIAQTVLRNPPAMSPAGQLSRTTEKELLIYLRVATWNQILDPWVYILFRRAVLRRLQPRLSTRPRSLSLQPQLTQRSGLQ
In short: (§1)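 Washed human platelets from volunteer blood drawn into EDTA 5 mM and indomethacin 20 µM (final); PRP at 200 g, pellet at 2000 g. 5 × 10^7 platelets incubated 30 min at 37 °C with 0.1 nM [125I]PTA-OH in Tris/NaCl/dextrose/indomethacin buffer, pH 7.4. Screening at 10^-7 and 10^-5 M. Filtration, gamma counting. Nonspecific binding set by a tetrahydrocarbazole-acetic acid antagonist. Triplicate.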

[2] = molecular target: T1, Thromboxane A2 receptor (Homo sapiens); experiment: In vitro for percent inhibition against TXA2 / PGH-2 receptor using [125I]PTA-OH in human platelets at 10 e-5 M; in short: as §1
[3] = molecular target: T2, Thromboxane A2 receptor (Homo sapiens, UniProt P21731); experiment: Tested in vitro for inhibition constant against TXA2 / PGH-2 receptor using [125I]PTA-OH binding affinity to human platelets
T2 sequence (P21731 whole entry): T1 sequence (whole entry)

[4] = tested on: Cavia porcellus; experiment: In vivo inhibition of […]- epoxymethano-PGH2 (1 uM) induced platelet aggregation of guinea pig platelet-rich plasma (PRP) 1 hr after per os administration at 1 mg/kg po; assay type: functional
In short: (§2)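 Guinea pigs dosed orally. Platelet-rich plasma taken 1 h later and aggregation triggered with 11,9-epoxymethano-PGH2 (U-IPA) at 1 µM.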

[5] = tested on: Cavia porcellus; experiment: In vivo inhibition of […]- epoxymethano-PGH2 (1 uM) induced platelet aggregation of guinea pig platelet-rich plasma (PRP) 1 hr after per os administration at 0.3 mg/kg po; assay type: functional; in short: as §2

inhibition [1]	inhibition [2]	Ki [3]	SMILES	inhibition in vivo at 1 mg/kg [4]	inhibition in vivo at 0.3 mg/kg [5]
98%	100%	–	CC(C)(CC(=O)O)Cc1nc2cc(Cl)ccc2n1Cc1ccc(Br)cc1	–	–
24%	60%	–	O=C(O)CCCSc1nc2cc(Cl)cnc2n1Cc1ccc(Br)cc1F	–	–
95%	100%	0.02 µM	COc1ccc(Cn2c(CC(C)(C)CC(=O)O)nc3cc(Cl)ccc32)cc1	–	–
0%	64%	5.6 µM	O=C(O)CCc1nc2cc(F)ccc2n1Cc1ccc(Cl)cc1	–	–
3%	83%	0.67 µM	CC(C)(Sc1nc2cc(F)ccc2n1Cc1ccc(Cl)cc1)C(=O)O	–	–
100%	100%	–	CC(C)(CC(=O)O)Cc1nc2cc(F)ccc2n1Cc1ccc(S(C)(=O)=O)cc1	–	–
82%	87%	0.007 µM	CSc1ccc(Cn2c(CC(C)(C)CC(=O)O)nc3cc(Cl)cnc32)cc1	–	–
13%	95%	–	CC(C)(CC(=O)O)Cc1nc2ccccc2n1Cc1ccccc1	–	–
88%	99%	0.011 µM	CC(C)(CC(=O)O)Cc1nc2ccccc2n1Cc1ccc(Br)cc1F	–	–
69%	82%	–	CC(C)(CC(=O)O)Cc1nc2cc(Cl)ccc2n1Cc1ccc(S(C)(=O)=O)cc1	–	–
86%	96%	0.016 µM	CC(C)(CC(=O)O)Cc1nc2ccccc2n1Cc1ccc(Br)cc1	–	–
92%	95%	0.012 µM	CC(C)(CC(=O)O)Cc1nc2cc(F)ccc2n1Cc1ccc(Br)cc1	–	–
15%	96%	0.51 µM	O=C(O)[C@@H]1CC=CC[C@@H]1c1nc2cc(F)ccc2n1Cc1ccc(Cl)cc1	–	–
83%	100%	–	CC(C)(CC(=O)O)Cc1nc2ccccc2n1Cc1ccc([N+](=O)[O-])cc1	–	–
100%	100%	0.0153 µM	O=C(O)CC1CCCc2c1n(Cc1ccc(Cl)cc1)c1ccc(F)cc21 (stereo not given)	–	–
41%	62%	0.039 µM	CC(C)(CC(=O)O)Cc1nc2cccnc2n1Cc1ccc(Cl)cc1	–	–
35%	97%	0.16 µM	CCC(CC)(CC(=O)O)Cc1nc2ccccc2n1Cc1ccc(Cl)cc1	–	–
57%	100%	–	CCC(C)(CC(=O)O)Cc1nc2ccccc2n1Cc1ccc(Cl)cc1 (stereo not given)	–	–
27%	64%	–	O=C(O)CCCSc1nc2cccnc2n1Cc1ccc(Cl)cc1	–	–
0%	17%	–	O=C(O)CC(Cc1nc2ccccc2n1Cc1ccc(Cl)cc1)c1ccccc1 (stereo not given)	–	–

inhibition [1]	inhibition [2]	Ki [3]	SMILES	inhibition in vivo at 1 mg/kg [4]	inhibition in vivo at 0.3 mg/kg [5]
7%	90%	–	CC(C)(CC(N)=O)Cc1nc2ccccc2n1Cc1ccc(Cl)cc1	–	–
28%	100%	–	O=C(O)CCCCSc1nc2cc(F)ccc2n1Cc1ccc(Cl)cc1	–	–
6%	39%	–	O=C(O)CCCSc1nc2cc(Cl)cnc2n1Cc1ccc(Cl)cc1	–	–
94%	100%	0.0078 µM	CC(C)(CC(=O)O)Cc1nc2cc(F)ccc2n1Cc1ccc(Cl)cc1	–	–
80%	98%	0.052 µM	O=C(O)CC1(Cc2nc3cc(F)ccc3n2Cc2ccc(Cl)cc2)CC1	–	–
49%	100%	–	CC(C)(CC(=O)O)Cc1nc2ccccc2n1Cc1cccc(C(F)(F)F)c1	–	–
66%	100%	–	CC(C)(CC(=O)O)Cc1nc2ccccc2n1Cc1ccc(F)cc1	–	–
8%	93%	–	O=C(O)CCCSc1nc2cc(F)ccc2n1Cc1ccc(Cl)cc1	–	–
71%	92%	0.012 µM	CC(C)(CC(=O)O)Cc1nc2cc(Cl)ccc2n1Cc1ccc(Cl)c(Cl)c1	–	–
98%	100%	–	CC(C)(CC(=O)O)Cc1nc2cc(F)ccc2n1Cc1ccc(Br)cc1F	–	–
56%	87%	0.023 µM	CC(C)(CCC(=O)O)Cc1nc2cc(F)ccc2n1Cc1ccc(Cl)cc1	–	–
74%	99%	–	CC(C)(CC(=O)O)Cc1nc2cc(Cl)ccc2n1Cc1ccc(Cl)cc1	–	–
50%	96%	–	CC(C)(CC(=O)O)Cc1nc2ccccc2n1Cc1ccc(O)cc1	–	–
77%	87%	–	CC(C)(CC(=O)O)Cc1nc2cc(Cl)ccc2n1Cc1ccc(Cl)cc1F	–	–
97%	100%	0.021 µM	CC(C)(CC(=O)O)Cc1nc2cc(Cl)cnc2n1Cc1ccc(Cl)cc1 [MIPITROBAN]	81%	44%
0%	28%	–	CC(C)(CC(=O)O)c1nc2ccccc2n1Cc1ccc(Cl)cc1	–	–
38%	67%	–	CC(C)(CC(=O)O)Cc1nc2cc(Br)ccc2n1Cc1ccc(Cl)cc1	–	–
10%	100%	–	CC(CC(=O)O)Cc1nc2ccccc2n1Cc1ccc(Cl)cc1 (stereo not given)	–	–
74%	95%	–	CC(C)(CC(=O)O)Cc1nc2cc(Cl)ccc2n1Cc1ccc(Br)cc1F	–	–
71%	100%	–	O=C(O)CC1(Cc2nc3cc(F)ccc3n2Cc2ccc(Cl)cc2)CCCC1	–	–

inhibition [1]	inhibition [2]	Ki [3]	SMILES	inhibition in vivo at 1 mg/kg [4]	inhibition in vivo at 0.3 mg/kg [5]
37%	100%	0.14 µM	O=C(O)[C@H]1CCC[C@@H]1c1nc2cc(F)ccc2n1Cc1ccc(Cl)cc1	–	–
58%	77%	–	CC(C)(CC(=O)O)Cc1nc2cc(F)ccc2n1Cc1ccc(Cl)cc1F	–	–
30%	100%	–	CC(C)(Sc1nc2cc(Cl)cnc2n1Cc1ccc(Cl)cc1)C(=O)O	–	–
100%	100%	–	CSc1ccc(Cn2c(CC(C)(C)CC(=O)O)nc3cc(F)ccc32)cc1	–	–
0%	98%	0.87 µM	O=C(O)CC1(Cc2nc3cc(F)ccc3n2Cc2ccc(Cl)cc2)CCCCC1	–	–
2%	97%	0.81 µM	O=C(O)[C@H]1CC[C@@H]1c1nc2cc(F)ccc2n1Cc1ccc(Cl)cc1	–	–
44%	100%	–	COc1ccc2c(c1)nc(CC(C)(C)CC(=O)O)n2Cc1ccc(Cl)cc1	–	–
87%	89%	0.006 µM	CSc1ccc(Cn2c(CC(C)(C)CC(=O)O)nc3cc(Cl)ccc32)cc1	–	–
0%	0%	–	CC(C)(CC#N)Cc1nc2ccccc2n1Cc1ccc(Cl)cc1	–	–
89%	92%	–	CC(C)(CC(=O)O)Cc1nc2cc(F)ccc2n1Cc1ccc(Cl)c(Cl)c1	–	–
79%	100%	0.004 µM	COc1ccc(Cn2c(CC(C)(C)CC(=O)O)nc3cc(F)ccc32)cc1	–	–
89%	100%	–	COc1ccc(Cn2c(CC(C)(C)CC(=O)O)nc3ccccc32)cc1	–	–
52%	100%	–	Cc1ccc(Cn2c(CC(C)(C)CC(=O)O)nc3ccccc32)cc1	–	–
85%	100%	–	CC(C)(CC(=O)O)Cc1nc2ccccc2n1Cc1ccc(Cl)cc1	–	–
13%	95%	–	O=C(O)COc1ccc(CCNS(=O)(=O)c2ccccc2)cc1	–	–
14%	100%	–	CC(C)(CC(=O)O)Cc1nc2cc(Cl)c(Cl)cc2n1Cc1ccc(Cl)cc1	–	–
9%	83%	–	CC(Sc1nc2cc(F)ccc2n1Cc1ccc(Cl)cc1)C(=O)O (stereo not given)	–	–
0%	50%	1.7 µM	CC(C)(Cc1nc2cc(F)ccc2n1Cc1ccc(Cl)cc1)C(=O)O	–	–
